# This excerpt belongs to a sample that is enriched for hits.
# PvdQ acylase: P. aeruginosa PvdQ acylase inhibition. purified PvdQ acylase, fluorescence plate reader. inhibition, % at 10 µM. 340,000 tested, 0.063% active; in the data active = inhibition above about 30%, passing the limit was not always enough;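 note: 0% = vehicle neutral wells and 100% = reference inhibitor wells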
# UPR CHOP act: activators of apoptotic arm of unfolded protein response (CHOP) | CHO-CHOP luciferase reporter, UPR activation, luminescence; percent of tunicamycin response over DMSO baseline | activation, % at 10 µM | 330,000 tested, 0.34% active;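 active = at 10 µM dose, activation of 40% or more, normalized to positive control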;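 note: 100% = tunicamycin at 10 µg/mL and 0% = DMSO alone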
#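 measured by = luciferase luminescence | assay system = CHO-CHOP cells, stable luciferase reporter of PERK-eIF2a-CHOP signalling | amount = 500 reporter cells seeded per well | timing = 6 h compound exposure at 37 °C after overnight seeding | controls = positive tunicamycin 10 µg/mL, negative DMSO alone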
# CHOP inhibitor: blocks CHOP induction under ER stress; CHO-K1 CHOP-promoter luciferase, tunicamycin-induced, 15-18 h; inhibition, % at 10 µM; 220,000 tested, 3.8% active; AID 2732;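 active = compounds that reduced the stress-induced luciferase reporter signal by more than about 70% of percent inhibition, limit read from the data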;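 note: 0% = tunicamycin plus vehicle and 100% = wells without tunicamycin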
# XBP1 UPR activ: adaptive UPR (XBP1) activation; CHO-XBP1 luciferase reporter, IRE1-XBP1 UPR activation, luminescence; percent of tunicamycin response, DMSO as zero; activation, % at 20 µM; AID 463104; 330,000 tested, 0.33% active;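 active = versus positive control, 20 µM dose yields 30% or more activation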;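 note: 100% = tunicamycin at 10 µg/mL and 0% = DMSO only wells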
#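 Material: CHO-XBP1 cells stably carrying IRE1-XBP1-driven luciferase reporter | Medium: F12 with 10% serum | Compound dosing: 20 µM single concentration, DMSO 1% | Incubation: Overnight seeding at 37 °C, 6 h compound treatment at 37 °C | Detection: Steady-Glo luminescence read | Read-out basis: % activation of reporter signal versus tunicamycin and DMSO controls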
# CHOP confirm: confirmation of CHOP induction inhibitors; shares compounds with CHOP inhibitor; CHO-CHOP promoter luciferase reporter, tunicamycin-induced, luminescence; inhibition, % at 10 µM; 2,100 tested, 45% active; AID 504437;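 active = mean of three repeat readings of reporter signal inhibition above a set limit, cut at about 70% in these data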;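 note: 0% = tunicamycin plus vehicle and 100% = wells lacking tunicamycin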
# CHOP UPR conf: apoptotic UPR (CHOP) activation, confirmed | CHO-CHOP cells, CHOP-luciferase reporter luminescence; percent of tunicamycin response, DMSO as zero | shares compounds with UPR CHOP act | activation, % at 10 µM | AID 463112 | 1,000 tested, 64% active; in the data active = activation above about 33%;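 note: 0% = DMSO wells and 100% = tunicamycin 10 µg/mL wells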
# XBP1 UPR conf: confirmation of adaptive unfolded protein response (XBP1) activators; shares compounds with XBP1 UPR activ; CHO-XBP1 IRE1-XBP1 luciferase reporter, luminescence; activation, % at 20 µM; 1,000 tested, 63% active;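 active = reporter signal at least 30% of the positive control's activation in two or more of four replicate wells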;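 note: plate controls were DMSO negative control for no effect and tunicamycin 10 µg/mL positive control for full effect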
# Starred values were filed as active, the others as inactive; . = no result given.
SMILES,PvdQ acylase,UPR CHOP act,CHOP inhibitor,XBP1 UPR activ,CHOP UPR conf,others
C=CCC(C#N)(c1ccc(OC)c(OC)c1)c1cnccn1 (centres undefined),-9,-2,.,0,.,
CCCCCCCCCn1c2c(c(=N)c3c1CCC3)CCCC2,-16,72*,106*,44*,79*,CHOP confirm=0;XBP1 UPR conf=44*
Nc1c(C(=O)Nc2ccc(S(=O)(=O)N3CCCC3)cc2)sc2nc3ccc(OC(F)(F)F)cc3cc12,-6,311*,106*,194*,72*,CHOP confirm=112*;XBP1 UPR conf=162*
N#Cc1c(N)n(CCCN2CCOCC2)c2nc3ccccc3nc12,0,-2,.,-2,.,
O=C(CCl)N(c1ccccc1)C1CCCCC1,3,-1,107*,-8,.,CHOP confirm=16
Cc1cc(C(=O)CCl)c(C)n1-c1cccc(S(=O)(=O)N2CCOCC2)c1,.,207*,103*,-5,64*,CHOP confirm=76*
CCCn1c(SCCc2ccccc2)nc2c1c(=O)[nH]c(=O)n2C,15,1,6,7,.,
O=C(/C=C\c1cn(-c2ccccc2)nc1-c1ccccc1)Nc1nccs1,-6,51*,108*,106*,18,CHOP confirm=105*;XBP1 UPR conf=113*
O=C(NCCc1ccccc1)C(c1cccs1)N(C(=O)c1csnn1)C1CC1 (centres undefined),-10,-2,30,2,.,
c1ccc(N2CCN(c3nc(-c4ccccn4)nc4ccccc34)CC2)cc1,8,97*,-24,17,21,
Cc1ccc(S(=O)(=O)N(CCC#N)C2CCCCC2)c2nsnc12,-10,1,0,-4,.,
O=S(=O)(N/N=C1/CC(c2ccccc2)Oc2ccccc21)c1ccccc1 (centres undefined),-9,.,.,.,.,
Cc1cc(S(=O)(=O)Nc2cccc(Cl)c2)c(C)s1,-8,-1,1,0,.,
Cc1nc(SCC(=O)Nc2ccc(F)cc2)c(C#N)c(C)c1CC(=O)c1ccc(Br)cc1,-7,57*,103*,98*,35*,CHOP confirm=97*;XBP1 UPR conf=68*
CCn1c(=O)c(C(=O)Nc2nc3ccccc3[nH]2)c(O)c2ccccc21,-19,11,.,78*,.,CHOP confirm=120*;XBP1 UPR conf=14
CCCCC1=CC2=C(c3ccco3)C(=O)C(C)(OC(=O)c3ccc(OC)cc3)C(=O)C2=CN1Cc1ccc2c(c1)OCO2 (centres undefined),-7,4,102*,6,.,CHOP confirm=24
CCC1(c2ccc(F)cc2)NC(=O)N(CC(=O)Nc2ccc(-c3nc4ccc(C)cc4s3)cc2)C1=O (centres undefined),-6,2,101*,36*,.,CHOP confirm=74*;XBP1 UPR conf=32*
CN1CCN(C(=O)c2cnn3c(C(F)(F)F)cc(-c4cccs4)nc23)CC1,-4,2,-17,0,.,
O=C(c1ccccn1)N(c1ccccc1)C1(C(=O)NC2CCCCC2)CCCCC1,-10,-2,19,-1,.,
Cc1cc(C)c(C(CC(=O)c2cccs2)C(C#N)C#N)c(C)c1 (centres undefined),-2,47*,103*,-1,95*,CHOP confirm=58
Cc1ccc2c(c1)N(CC(=O)NC1CCCC(C)C1C)C(=O)c1cccnc1O2 (centres undefined),5,-2,.,-4,.,
Cc1cc(NC(=O)CSc2nnc(-c3c[nH]c4ccccc34)n2-c2ccc(Cl)cc2)no1,-12,4,106*,40*,.,CHOP confirm=-20;XBP1 UPR conf=9
CCOc1cc(/C=N\NC(=O)c2ccc(C)nc2)ccc1OC(=O)c1ccc(F)cc1,-26,0,.,-3,.,
COc1ccc2c(c1)CCCC21SC(NC(C)=O)=NN1C(C)=O (centres undefined),-10,1,6,-2,.,
COc1ccc2c(c1)C=C(CN1CCC(CO)(CCc3ccccc3)CC1)CO2,2,0,15,-2,.,
SMILES,PvdQ acylase,UPR CHOP act,CHOP inhibitor,XBP1 UPR activ,CHOP UPR conf,others
NS(=O)(=O)c1ccc(N/N=C2/CCCCC2C2CCCCC2)c([N+](=O)[O-])c1 (centres undefined),1,4,108*,55*,.,CHOP confirm=115*;XBP1 UPR conf=84*
CN1/C(=C\C(=O)COC(=O)c2ccc(O)cc2)C(C)(C)c2ccccc21,6,0,2,-4,.,
COc1cccc(NC(=O)CSc2nc3n[nH]c(C)c3c(=N)n2-c2cccc(OC)c2)c1,-8,-1,67,7,.,
CCc1cc2c(C)ccc(C)c2nc1SCC(=O)Nc1c[nH]c(=O)[nH]c1=O,-6,0,101*,52*,.,CHOP confirm=40;XBP1 UPR conf=37*
Oc1ccc(N=Cc2ccc(O)c(O)c2)cc1,-14,-1,.,1,.,
CC(=O)SC(C[N+](=O)[O-])c1cn(C(C)=O)c2ccccc12 (centres undefined),-1,159*,106*,0,-10,CHOP confirm=-60
C=CCC(COCc1ccccc1)NS(=O)(=O)c1ccccc1Br (centres undefined),-19,-1,20,1,.,
Cc1cccc(N2CCN(C(=S)Nc3ccc4nc(N5CCN(C)CC5)cc(C)c4c3)CC2C)c1 (centres undefined),7,8,106*,62*,.,CHOP confirm=-14;XBP1 UPR conf=47*
O=C(c1cnn(C(=O)COc2ccccc2F)c1)c1cc(F)ccc1O,7,-1,21,-2,.,
COc1ccc(OCc2n(CC(=O)OC3CC(C)CCC3C(C)C)c3ccccc3[n+]2C)cc1 (centres undefined),9,2,97*,36*,.,CHOP confirm=95*;XBP1 UPR conf=32*
CC(=O)NCc1ccc(C(=O)CCl)cc1,9,113*,106*,-3,-10,CHOP confirm=-3
O=[N+]([O-])c1cc(S(=O)(=O)Nc2ccccc2)ccc1N1CCN(c2ccc(O)cc2)CC1,1,-1,40,4,.,
Cc1ccccc1-c1nc(P(=O)(c2ccccc2)c2ccccc2)c(N2CCOCC2)o1,1,1,11,-1,.,
CCc1ccc(C(=O)/C=C/c2ccc([N+](=O)[O-])o2)cc1,-9,-2,106*,-3,.,CHOP confirm=140*
Cc1onc(-c2ccccc2)c1CNC(=O)Nc1ccccc1,-7,0,1,-2,.,
O=S(=O)(NCCC1=CCCCC1)c1ccc(F)cc1,-9,1,.,-5,.,
O=C(Cc1ccccc1)Nc1cccc(N2C(=O)C=CC2=O)c1,-10,.,109*,.,.,CHOP confirm=132*
O=C(NC(Cc1ccccc1)C(=O)O)/C(=C/c1ccco1)NC(=O)c1cccc(Br)c1 (centres undefined),-1,0,26,-4,.,
Cc1cccc(C)c1OCc1cc(C(=O)N(Cc2c(C)nn(C)c2C)C2CC2)no1,-3,1,.,-5,.,
CC(=O)Nc1ccc(NC(=O)C(C)OC(=O)/C=C/c2cn(-c3ccccc3)nc2-c2cccnc2)cc1 (centres undefined),-10,2,104*,36*,.,CHOP confirm=48;XBP1 UPR conf=17
COc1cc(/C=N/NC(=O)c2cc(-c3ccc4c(c3)OCO4)n[nH]2)ccc1O,-1,2,-6,10,.,
COc1ccc(CCn2c(C3CCCCC3)nc3c(c(=O)c4ccccc4n3C)c2=O)cc1,.,6,100*,34*,.,CHOP confirm=47;XBP1 UPR conf=82*
COC(=O)c1c(C)oc2ccc(N(C(=O)c3ccncc3)S(=O)(=O)c3ccc4ccccc4c3)cc12,0,4,53,-2,.,
COc1ccc(Cn2c(SCc3ccccc3C)nc3cc(OC)c(OC)cc3c2=N)cc1,6,16,107*,115*,.,CHOP confirm=120*;XBP1 UPR conf=61*
CCOc1ccc(NC(=O)CN2C(=O)NC(CCSC)C2=O)cc1 (centres undefined),-13,-2,13,-2,.,

# Compound activity as filed in PubChem BioAssay.
